Format in all cases: functional, cell-based
Assay [1] deals with U-937. Put plainly: Cytotoxicity against human U937 cells after 72 hrs by MTT assay. Conditions: U-937, 72 h. In short, it runs like this: (§1)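 MTT assay: 1 × 10^4 exponentially growing cells per well incubated 72 h over a range of compound concentrations; MTT 0.5 mg/mL for 4 h at 37 °C, then 10% SDS in 0.05 M HCl overnight at room temperature in the dark; absorbance at 570 nm. Leukemia and SK-MEL-1 lines grown in RPMI 1640, MCF-7 in DMEM, both with 10% heat-inactivated FBS. IC50 given as mean ± SEM of 3–5 independent experiments, each in triplicate.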
On the technique in general: Tetrazolium assays rely on reduction of a dye to a coloured formazan, in cell work by metabolically active cells.

The subject of assay [2] is MOLT-3. Put plainly: Cytotoxicity against human MOLT3 cells after 72 hrs by MTT assay. Conditions: MOLT-3, 72 h. Summed up: as §1
Assay [3] has as its system SK-MEL-1. Put plainly: Cytotoxicity against human SK-MEL-1 cells after 72 hrs by MTT assay. Conditions: SK-MEL-1, 72 h. Summed up:
as §1

Assay [4] has as its system MCF7. Put plainly: Cytotoxicity against human MCF7 cells after 72 hrs by MTT assay. Conditions: MCF7, 72 h. In short, it runs like this:
as §1

For assay [5], the system named is HL-60. Put plainly: Cytotoxicity against human HL60 cells after 72 hrs by MTT assay. The note with it: HL-60, 72 h. Summed up: as §1

Bounds are passed on as bounds.

The IC50 is the midpoint of a concentration-inhibition curve. On to `CCCC(=O)OC/C=C(\C)C[C@@H](O)[C@@]1(C)[C@H](C)CC=C2[C@@H]1CCCC2(C)C`, for which the IC50 in assay [1], in assay [2], in assay [3], in assay [4] and in assay [5] was over 30 µM each time.

On to `CC(=O)O[C@H]1C2=C(C(=O)C(OC(=O)c3ccc([N+](=O)[O-])cc3)=C(C(C)C)C2=O)[C@@]2(C)CCCC(C)(C)[C@@H]2[C@@H]1O`, for which the IC50 in assay [1] was determined as 1.1 µM; in assay [2], 10 µM; in assay [3] it was 5.7 µM; in assay [4] it was 11.4 µM; in assay [5], 8.4 µM.

Regarding `COc1ccc(C(=O)OC/C=C(\C)C[C@@H](O)[C@@]2(C)[C@H](C)CC=C3[C@@H]2CCCC3(C)C)cc1`, the IC50 in assay [1], in assay [2], in assay [3], in assay [4] and in assay [5] was over 30 µM each time.

As to `CCC(=O)OC1=C(C(C)C)C(=O)C2=C(C1=O)[C@@]1(C)CCCC(C)(C)[C@@H]1[C@H](OC(=O)CC)[C@H]2OC(C)=O`, the IC50 is 3.9 µM in assay [1]; 10.8 µM in assay [2]; 27.4 µM in assay [3]; 28.3 µM in assay [4]; 4.7 µM in assay [5].

For `CC(C)c1c(O)c(O)c2c(c1O)C(=O)C(O)=C1C(C)(C)CCC[C@@]12C`, the IC50 worked out at 4.3 µM in assay [1]; 8.8 µM in assay [2]; 10 µM in assay [3]; 27.5 µM in assay [4]; 4.1 µM in assay [5].

Regarding `CC(=O)O[C@H]1C2=C(C(=O)C(OC(=O)c3ccc(Cl)cc3)=C(C(C)C)C2=O)[C@@]2(C)CCCC(C)(C)[C@@H]2[C@@H]1OC(=O)c1ccc(Cl)cc1`, the IC50 was 5.6 µM in assay [1]; over 30 µM in assay [2]; over 30 µM in assay [3]; over 30 µM in assay [4]; 5.7 µM in assay [5].

On to `CC(=O)O[C@H]1C2=C(C(=O)C(O)=C(C(C)C)C2=O)[C@@]2(C)CCCC(C)(C)[C@@H]2[C@@H]1OC(=O)c1ccc([N+](=O)[O-])cc1`, for which the IC50 in assay [1] stood at 1.4 µM; in assay [2] it was 1.5 µM; in assay [3], 6.7 µM; in assay [4], 9.1 µM; in assay [5], 3.8 µM.

Turning to `CCO[C@@H]1C[C@H]2C(C)(C)CCC[C@]2(C)C2=C1C(=O)C(C(C)C)=C(O)C2=O`, the IC50 in assay [1], in assay [2], in assay [3], in assay [4] and in assay [5] was over 30 µM each time.

As for `CC(=O)OC1=C(C(C)C)C(=O)C2=C(C1=O)[C@@]1(C)CCCC(C)(C)[C@@H]1[C@H](OC(C)=O)[C@H]2OC(C)=O`, the IC50 in assay [1] is 6.4 µM; in assay [2] it was 3 µM; in assay [3] it was 8.1 µM; in assay [4], 5.9 µM; in assay [5], 9 µM.

As for `CC(=O)O[C@H](C/C(C)=C/C(=O)O)[C@@]1(C)[C@H](C)CC=C2[C@@H]1CCCC2(C)C`, the IC50 in assay [1], in assay [2], in assay [3], in assay [4] and in assay [5] was over 30 µM throughout.

On to `C/C(=C\COC(=O)c1ccccc1)C[C@@H](O)[C@@]1(C)[C@H](C)CC=C2[C@@H]1CCCC2(C)C`, for which the IC50 in assay [1], in assay [2], in assay [3], in assay [4] and in assay [5] was over 30 µM in each case.

As to `COc1cc([C@@H]2c3cc4c(cc3[C@@H](O[C@@H]3O[C@@H]5CO[C@@H](C)O[C@H]5[C@H](O)[C@H]3O)[C@H]3COC(=O)[C@H]23)OCO4)cc(OC)c1O` [ETOPOSIDE], the IC50 in assay [1] worked out at 1.4 µM; in assay [5], 0.5 µM.

For the compound `CC(C)C1=C(O)C(=O)C2=C(CC[C@H]3C(C)(C)CCC[C@]23C)C1=O` [ROYLEANONE], the IC50 in assay [1] is over 30 µM; in assay [2], 13.6 µM; in assay [3] it was over 30 µM; in assay [4], over 30 µM; in assay [5], over 30 µM.

On to `C[C@H]1Cc2c(O)c3c(c(O)c2O1)[C@@]1(C)CCC(=O)C(C)(C)C1=C(O)C3=O` [TEUVINCENONE A], for which the IC50 in assay [1] was 1.5 µM; in assay [2] it was 2.7 µM; in assay [3], over 30 µM; in assay [4] it was over 30 µM; in assay [5], 3.5 µM.

With `CCCC(=O)O[C@@H]1[C@@H](OC(C)=O)C2=C(C(=O)C(O)=C(C(C)C)C2=O)[C@@]2(C)CCCC(C)(C)[C@H]12`, the IC50 in assay [1] stood at 3.4 µM; in assay [2] it was 3.5 µM; in assay [3], 3.6 µM; in assay [4], 6.5 µM; in assay [5], 5.6 µM.

`CC(=O)O[C@H](C/C(C)=C/CO)[C@@]1(C)[C@H](C)CC=C2[C@@H]1CCCC2(C)C`: the IC50 in assay [1], in assay [2], in assay [3], in assay [4] and in assay [5] was over 30 µM in each case.

On to `CCC(=O)OC/C=C(\C)C[C@@H](O)[C@@]1(C)[C@H](C)CC=C2[C@@H]1CCCC2(C)C`, for which the IC50 in assay [1] was 24.7 µM; in assay [2], over 30 µM; in assay [3], over 30 µM; in assay [4] it was over 30 µM; in assay [5], over 30 µM.

As to `COc1c(O)c2c(c(O)c1C(C)C)C(=O)C[C@H]1C(C)=C(C)C(=O)C[C@]21C`, the IC50 in assay [1], in assay [2], in assay [3], in assay [4] and in assay [5] was over 30 µM throughout.

As for `CC(=O)O[C@H]1C2=C(C(=O)C(O)=C(C(C)C)C2=O)[C@@]2(C)CCCC(C)(C)[C@@H]2[C@@H]1O`, the IC50 in assay [1] was determined as 13.7 µM; in assay [2], 12.7 µM; in assay [3], 29.1 µM; in assay [4] it was 6.8 µM; in assay [5], 25.4 µM.

For `CCC(=O)O[C@@H]1[C@@H](OC(C)=O)C2=C(C(=O)C(O)=C(C(C)C)C2=O)[C@@]2(C)CCCC(C)(C)[C@H]12`, the IC50 in assay [1] amounted to 7 µM; in assay [2], 6.3 µM; in assay [3] it was 9 µM; in assay [4], 17.1 µM; in assay [5], 11.8 µM.

On to `CC(=O)Oc1c(C(C)C)cc2c(c1OC(C)=O)[C@@]1(C)CCCC(C)(C)C1=C(O)C2=O`, for which the IC50 in assay [1] was 8.4 µM; in assay [2] it was 13.4 µM; in assay [3], 24.1 µM; in assay [4], over 30 µM; in assay [5], 11.5 µM.

Turning to `CC(=O)O[C@@H]1[C@@H](OC(C)=O)C2=C(C(=O)C(O)=C(C(C)C)C2=O)[C@@]2(C)CCCC(C)(C)[C@H]12`, the IC50 in assay [1] came out at 12.1 µM; in assay [2] it was 5.4 µM; in assay [3], 16.2 µM; in assay [4], 23.3 µM; in assay [5], 15.9 µM.

As for `COc1c(O)c2c(c(O)c1C(C)C)C(=O)C[C@H]1C(C)(C)CCC[C@]21C` [INUROYLEANOL], the IC50 is 11.1 µM in assay [1]; over 30 µM in assay [2]; over 30 µM in assay [3]; over 30 µM in assay [4]; 20.8 µM in assay [5].

Turning to `COC(=O)/C=C(\C)C[C@@H](OC(C)=O)[C@@]1(C)[C@H](C)CC=C2[C@@H]1CCCC2(C)C`, the IC50 in assay [1], in assay [2], in assay [3], in assay [4] and in assay [5] was over 30 µM each time.

In the case of `CC(C)C1=CC2=CC(=O)[C@H]3C(C)(C)CCC[C@]3(C)C2=C(O)C1=O` [TAXODIONE], the IC50 in assay [1] was 3 µM; in assay [2], 1.8 µM; in assay [3], 9.6 µM; in assay [4] it was over 30 µM; in assay [5], 4.8 µM.

In the case of `C/C(=C\CO)C[C@@H](O)[C@@]1(C)[C@H](C)CC=C2[C@@H]1CCCC2(C)C`, the IC50 in assay [1], in assay [2], in assay [3], in assay [4] and in assay [5] was over 30 µM in each case.

On to `CC(=O)OC1=C2C(C)(C)CCC[C@]2(C)c2c(cc(C(C)C)c(OC(C)=O)c2OC(C)=O)C1=O`, for which the IC50 is 4.6 µM in assay [1]; 4.6 µM in assay [2]; 9.9 µM in assay [3]; over 30 µM in assay [4]; 4.1 µM in assay [5].
